By inhibition is commonly meant how much of the control response was suppressed.

The source of these data is ChEMBL document CHEMBL1154262, “Inhibitors of osteoclast formation from rhizomes of Cibotium barometz” (J Nat Prod, 2009).

One series concerns BMDM. The series is described as follows: Inhibition of osteoclastogenesis in RANKL and M-CSF-stimulated mouse BMDM cells after 4 days by TRAP assay. Format: functional, cell-based. The essentials:
(§1)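 Mouse femur/tibia marrow cells grown 3 days at 37 °C in R-MEM/10% FBS with M-CSF 100 ng/mL to give BMMs, lifted with trypsin/EDTA. They were then differentiated with M-CSF 20 ng/mL and RANKL 100 ng/mL plus compound, with medium changed every 2 days. At day 4, TRAP staining was done and TRAP-positive multinucleated cells per well were counted relative to DMSO control.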

Series [1] in a line: Cytotoxicity against RANKL and M-CSF-stimulated mouse BMDM cells at 100 to 200 uM after 72 hrs by MTS-cell titer assay. Format: cell-based. The essentials:
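Bone marrow macrophages from femora and tibia of 6-8 week old mice, expanded 3 days in R-MEM/10% FBS with M-CSF 100 ng/mL, then trypsin/EDTA-lifted. Cells exposed to compound alongside recombinant M-CSF 20 ng/mL plus RANKL 100 ng/mL for 72 h at 37 °C. Percent survival read by MTS (CellTiter 96 Aqueous) against DMSO-treated control.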
On the technique in general: Tetrazolium assays rely on reduction of a dye to a coloured formazan, in cell work by metabolically active cells.

Series [2] can be described thus: Inhibition of osteoclastogenesis in RANKL and M-CSF-stimulated mouse BMDM cells at 200 uM after 4 days by TRAP assay. Format: functional. The following applies: 96 h. The method in brief: as §1

Turning to `CO[C@@H]1C[C@](O)(CO[C@@H]2O[C@H](CO)[C@@H](OC(=O)/C=C/c3ccc(O)c(O)c3)[C@H](O)[C@H]2O)[C@H](OC)O1` [CIBOTIUMBAROSIDE B], the Activity entry is “Dose-dependent effect” in the series on BMDM and “Non-toxic” in series [1]. This compound had an inhibition at 200 µM in series [2] of 73%.
`CCCCC/C=C\C/C=C\CCCCCCCC(=O)OC[C@@H](O)CO[C@H]1O[C@H](CS(=O)(=O)O)[C@@H](O)[C@H](O)[C@H]1O`: the Activity result in the series on BMDM was “Dose-dependent effect”. In addition, at 200 µM the inhibition in series [2] was 97%.
Consider `CC1=CC(=O)CC(C)(C)[C@@]1(O)/C=C/[C@H](C)O[C@@H]1O[C@H](CO)[C@@H](O)[C@H](O)[C@H]1O` [6S,9S-ROSEOSIDE], for which the Activity result in the series with BMDM was “Dose-dependent effect”; in series [1], “Non-toxic”. Also, in series [2], the inhibition at 200 µM stood at 75%.
